Hits are enriched below; roughly 3.5% of the tested compounds scored in any of these assays.
MrgX1 antagonist: human MrgX1 receptor antagonism, primary screen. Q96LB2. MRGX1-HEK293 calcium flux, Fluo-4, BAM8-22 antagonism; active compounds read low. B-score at 10 µM. hit rate 1.3% among 310,000. AID 588676;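 active = calcium-response B-score plate-corrected more than 3 library SD below zero, starting fluorescence within 5 deviations, no agonist response on first addition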;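 also: peak minus trough fluorescence over baseline after final BAM8-22 challenge near maximal dose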
Target sequence (Q96LB2 whole entry, looked up): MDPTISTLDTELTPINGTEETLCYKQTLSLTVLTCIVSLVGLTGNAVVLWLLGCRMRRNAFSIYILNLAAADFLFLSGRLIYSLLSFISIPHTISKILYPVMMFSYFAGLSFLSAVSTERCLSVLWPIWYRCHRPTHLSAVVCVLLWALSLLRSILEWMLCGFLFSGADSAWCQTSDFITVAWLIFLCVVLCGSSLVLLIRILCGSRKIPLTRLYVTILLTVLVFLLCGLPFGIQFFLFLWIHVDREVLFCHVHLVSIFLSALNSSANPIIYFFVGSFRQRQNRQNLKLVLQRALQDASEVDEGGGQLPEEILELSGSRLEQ
MrgX1 PAM: allosterically activates human MrgX1 receptor signaling; B-score at 10 µM; AID 588675; MrgX1-HEK293, Fluo-4 calcium flux, FDSS; active compounds read high; Q96LB2; hit rate 0.63% among 310,000;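 active = plate-corrected calcium response at least 3 library SD above typical, normal starting fluorescence, not activating the receptor alone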;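 also: compound read alongside a low EC10 to EC30 dose of BAM8-22 agonist; peak minus trough fluorescence over baseline measured at the second addition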
MrgX1 ag: agonists of human MrgX1 receptor; B-score at 10 µM; Q96LB2; MrgX1-HEK293 cells, Fluo-4 calcium fluorescence, agonist mode; active compounds read high; hit rate 0.44% among 310,000;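 active = calcium response B-score plate-corrected fluorescence ratio at least 3 library SD, with starting fluorescence B-score inside 5 SD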
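System – MrgX1-expressing HEK293 cells · Incubation – cells plated overnight, dye loaded 0.5 h 37 °C, 0.5 h room temperature · Technique – kinetic Fluo-4 NW fluorescence of intracellular calcium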
RGS4 block: human RGS4 inhibition; hit rate 0.45% among 310,000; HEK293 M3R/RGS4 inducible, Fluo-4 calcium flux; active compounds read high; triggered by carbachol at its EC20; B-score at 10 µM;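 active = B-score, a plate-corrected calcium signal, over three deviations above library mean, with baseline fluorescence within five deviations of library mean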;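 also: RGS4 expression induced by doxycycline in cells with stable M3 receptor; B-score is computed from the integrated fluorescence ratio over baseline after carbachol; higher B-score means a larger calcium signal and so more RGS4 inhibition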
Target sequence (P49798 whole entry, looked up): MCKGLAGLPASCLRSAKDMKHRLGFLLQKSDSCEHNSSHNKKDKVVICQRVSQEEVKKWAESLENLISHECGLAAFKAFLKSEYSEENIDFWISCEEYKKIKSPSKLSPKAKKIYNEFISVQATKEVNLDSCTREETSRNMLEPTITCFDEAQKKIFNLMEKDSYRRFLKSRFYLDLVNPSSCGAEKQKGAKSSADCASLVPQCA
RGS4 act: potentiators or activators of RGS4; HEK293 M3R/inducible RGS4, carbachol calcium flux Fluo4; active compounds read low; hit rate 0.92% among 310,000; AID 463111; B-score at 10 µM;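 active = B-score of the integrated calcium signal more than 4 SD below the library mean, with starting fluorescence not abnormally high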;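 also: negative B-score means reduced calcium response which marks RGS4 activation or potentiation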
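Also added: carbachol at ECmax as muscarinic agonist stimulus; Assay system: HEK293 cells with stable M3R and inducible RGS4; Timing: overnight RGS4 induction, 30 min dye load 37 °C, 20 min compound RT; Measured by: Fluo4-AM (2 µM) calcium-flux fluorescence, kinetic read.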
MrgX1 PAM conf: reconfirmed allosteric activator of human MrgX1 receptor; shares compounds with MrgX1 PAM; AID 602413; activation (ratio percentage), % at 10 µM; MrgX1-HEK293, Fluo-4 calcium fluorescence, FDSS; hit rate 13% among 1,200;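 active = ratio at least 3 SD above the weak peptide control, stable starting fluorescence, no direct agonism earlier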;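 also: compound followed by low BAM8-22 agonist challenge near EC20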
MrgX1 ant reconf: confirmation of human MrgX1 receptor antagonists | shares compounds with MrgX1 antagonist | MrgX1-HEK293, BAM8-22 calcium flux, Fluo-4; active compounds read low | remaining BAM8-22 calcium response % of control (active compounds read low), % at 10 µM | hit rate 19% among 2,300 | AID 602420;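 active = remaining agonist calcium response no higher than 100% minus 3 SD of agonist-only control wells, with starting fluorescence near control levels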;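 also: agonist BAM8-22 given at a near maximal EC90 to ECmax level; peak minus minimum fluorescence divided by baseline after agonist addition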
HEK293 Ca flux: counter-screen for MrgX1 antagonists: effect in parental HEK293 cells; shares compounds with MrgX1 antagonist; Fluo-4 calcium fluorescence, FDSS; fluorescence ratio F(max-min)/F0 at 10 µM; hit rate 2% among 4,000; AID 624111;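 active = duplicate-averaged calcium fluorescence ratio at least three times the standard deviation of buffer wells, a nonspecific response in parental cells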
HEK293 Ca counter: counter-screen for MrgX1 allosteric activators: effect in parental HEK293 cells. fluorescence ratio F(max-min)/F0 at 10 µM. AID 624114. shares compounds with MrgX1 antagonist. hit rate 0.4% among 4,000. parental HEK293 calcium flux, Fluo-4 fluorescence ratio; active compounds read high;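 active = calcium fluorescence ratio, averaged over duplicates, at least 3 SD of the buffer-well ratio, meaning a nonspecific response in receptor-free cells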;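 also: untransfected parental HEK293 lacking MrgX1 used as counterscreen for MrgX1 allosteric activators; fluorescence change taken during the second addition on a kinetic imager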
HEK293 Ca cntr2: activity in parental HEK293 cells lacking MrgX1 receptor | shares compounds with MrgX1 antagonist | Fluo-4 calcium fluorescence (FDSS); active compounds read high | fluorescence ratio F(max-min)/F0 at 10 µM | hit rate 8.7% among 4,000;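 active = calcium fluorescence ratio at least three times the spread of buffer wells, meaning a non-specific response in parental cells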
Starred values were filed as active, the others as inactive.

What do the screens show for `CN1C(=O)/C(=C\c2ccc(N3CCCCCC3)cc2)C(=O)NC1=S`?
MrgX1 antagonist: inactive; MrgX1 PAM: inactive; MrgX1 ag: inactive; RGS4 block: inactive; RGS4 act: inactive

Results for CCN1C(=O)CC(c2cccnc2)=Nc2ccccc21 ?
MrgX1 antagonist: inactive; MrgX1 PAM: 6.4*; MrgX1 ag: inactive; RGS4 block: inactive; RGS4 act: inactive; MrgX1 PAM conf: inactive; HEK293 Ca flux: inactive; HEK293 Ca counter: inactive; HEK293 Ca cntr2: inactive

Results for CN(C)c1ccc(/C=C/C=C2/C(=O)NC(=O)N(c3ccccc3)C2=O)cc1 ?
RGS4 block: inactive; RGS4 act: inactive

Results for COc1nc2ccccc2c(=O)n1-c1ccc(Cl)cc1 ?
MrgX1 antagonist: inactive; MrgX1 PAM: 12*; MrgX1 ag: inactive; RGS4 block: inactive; RGS4 act: inactive; MrgX1 PAM conf: inactive; HEK293 Ca flux: inactive; HEK293 Ca counter: inactive; HEK293 Ca cntr2: inactive

What do the screens show for `CCCCCn1c(=O)c(C(=O)Nc2cccc(C)n2)c(O)c2ccccc21`?
MrgX1 antagonist: inactive; MrgX1 PAM: inactive; MrgX1 ag: inactive; RGS4 block: inactive; RGS4 act: inactive

Results for Cc1c(C=O)c2ccccc2n1Cc1ccccc1F ?
MrgX1 antagonist: -11*; MrgX1 PAM: inactive; MrgX1 ag: inactive; RGS4 block: inactive; RGS4 act: inactive; MrgX1 ant reconf: inactive; HEK293 Ca flux: inactive; HEK293 Ca counter: inactive; HEK293 Ca cntr2: inactive

How did Clc1ccc2[nH]c3c(c2c1)CCNC3 do in these assays?
MrgX1 antagonist: -5.4*; MrgX1 PAM: inactive; MrgX1 ag: inactive; RGS4 block: inactive; RGS4 act: inactive; MrgX1 ant reconf: inactive; HEK293 Ca flux: inactive; HEK293 Ca counter: inactive; HEK293 Ca cntr2: inactive

What do the screens show for `CC(=O)N1CC(=O)Nc2ccc(Cl)cc2C1c1ccccc1` (centres undefined)?
MrgX1 antagonist: inactive; MrgX1 PAM: inactive; MrgX1 ag: inactive; RGS4 block: inactive; RGS4 act: inactive

What do the screens show for `O=C(O)C1CN2CCC1CC2` (centres undefined)?
MrgX1 antagonist: -8*; MrgX1 PAM: inactive; MrgX1 ag: inactive; RGS4 block: inactive; RGS4 act: inactive; MrgX1 ant reconf: inactive; HEK293 Ca flux: inactive; HEK293 Ca counter: inactive; HEK293 Ca cntr2: inactive

What do the screens show for `COc1ccc(N2CCN(C(CNC(=O)Oc3ccccc3)c3cccnc3)CC2)cc1` (centres undefined)?
MrgX1 antagonist: -6.9*; MrgX1 PAM: inactive; MrgX1 ag: inactive; RGS4 block: inactive; RGS4 act: inactive; MrgX1 ant reconf: inactive; HEK293 Ca flux: inactive; HEK293 Ca counter: inactive; HEK293 Ca cntr2: inactive

How did O=C(O)c1sc2cc(Cl)ccc2c1Cl do in these assays?
MrgX1 antagonist: inactive; MrgX1 PAM: inactive; MrgX1 ag: inactive; RGS4 block: inactive; RGS4 act: inactive

Results for O=C(NC(=O)N1CCC2(CC1)OCCO2)c1ccc(Cl)cc1 ?
MrgX1 antagonist: inactive; MrgX1 PAM: inactive; MrgX1 ag: inactive; RGS4 block: inactive; RGS4 act: inactive

How did CCOc1ccc(-c2cc(C)[n+](CCc3ccc(OC)c(OC)c3)c(-c3ccc(OCC)cc3)c2)cc1 do in these assays?
MrgX1 antagonist: -13*; MrgX1 PAM: inactive; MrgX1 ag: inactive; RGS4 block: inactive; RGS4 act: -9.9*; MrgX1 ant reconf: 70%*; HEK293 Ca flux: inactive; HEK293 Ca counter: inactive; HEK293 Ca cntr2: inactive

What do the screens show for `CCOC(=O)C1=C(N)OC2=C(C(=O)CCC2)C12C(=O)N(CC(N)=O)c1ccccc12` (centres undefined)?
MrgX1 antagonist: inactive; MrgX1 PAM: inactive; MrgX1 ag: inactive; RGS4 block: inactive; RGS4 act: inactive

How did COc1ccc(-c2nn(CCC#N)cc2C(=O)Nc2ccccc2Br)cc1[N+](=O)[O-] do in these assays?
MrgX1 antagonist: inactive; MrgX1 PAM: inactive; MrgX1 ag: inactive; RGS4 block: inactive; RGS4 act: inactive

What do the screens show for `Cn1c(=O)cc(OCCCC(=O)N2CCC3(CC2)OCCO3)c2ccccc21`?
MrgX1 antagonist: -9.8*; MrgX1 PAM: inactive; MrgX1 ag: inactive; RGS4 block: inactive; RGS4 act: inactive; MrgX1 ant reconf: inactive; HEK293 Ca flux: inactive; HEK293 Ca counter: inactive; HEK293 Ca cntr2: inactive

What do the screens show for `N#CSCC(=O)N1c2ccccc2CCc2ccccc21`?
MrgX1 antagonist: inactive; MrgX1 PAM: 8.5*; MrgX1 ag: inactive; RGS4 block: inactive; RGS4 act: inactive; MrgX1 PAM conf: inactive; HEK293 Ca flux: inactive; HEK293 Ca counter: inactive; HEK293 Ca cntr2: inactive

How did COc1cccc(-c2nn(CCC#N)cc2C(=O)Nc2ccccc2Cl)c1 do in these assays?
MrgX1 antagonist: inactive; MrgX1 PAM: inactive; MrgX1 ag: inactive; RGS4 block: inactive; RGS4 act: inactive

How did CCCCCn1c(=O)c(C(=O)NCCc2ccccc2)c(O)c2ccccc21 do in these assays?
MrgX1 antagonist: -8.2*; MrgX1 PAM: 7.6*; MrgX1 ag: inactive; RGS4 block: inactive; RGS4 act: inactive; MrgX1 PAM conf: inactive; MrgX1 ant reconf: inactive; HEK293 Ca flux: inactive; HEK293 Ca counter: inactive; HEK293 Ca cntr2: inactive

Results for C=CCN1CCc2cccc3c2[C@H]1Cc1ccc(O)c(O)c1-3 ?
MrgX1 antagonist: inactive; MrgX1 PAM: 8.1*; MrgX1 ag: inactive; RGS4 block: inactive; RGS4 act: inactive; MrgX1 PAM conf: inactive; HEK293 Ca flux: inactive; HEK293 Ca counter: inactive; HEK293 Ca cntr2: inactive

Screening data (PubChem BioAssay)
